Assay [1] has as its target T1, Metabotropic glutamate receptor 5 (Rattus norvegicus, UniProt P31424). As to the kind of experiment: Displacement of [3H]methoxyPEPy from rat mGluR5 expressed in HEK293 cells. Type of assay: cell-based. A digest of the protocol: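 Membranes from stable HEK cells expressing rat mGluR5a, resuspended in 50 mM Tris HCl/0.9% saline, pH 7.4. Final: 2 nM [3H]methoxyPEPy, 0.1 mg protein/mL, 0.13% DMSO, triplicate; 60 min at room temperature with shaking. Filtration onto GF/B filters, scintillation counting. Nonspecific binding with 5 µM MPEP. Ki derived from IC50 by nonlinear fit; mean ± SEM of three experiments.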
In general terms: Displacement assays read how much labelled ligand stays bound in the presence of the test substance.

Assay [2] deals with T1, Metabotropic glutamate receptor 5. As to the kind of experiment: (§1) Activity at mGluR5 assessed as potentiation of glutamate-induced calcium flux in rat astrocytes. The class given is functional, cell-based. A digest of the protocol:
(§2)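 Cortical astrocytes from 2-4-day-old Sprague Dawley rats, grown 1 week in DMEM/10% FBS/2 mM glutamine/20 mM HEPES at 37 °C, 5% CO2, then plated on poly-D-lysine. Dye-loaded 1 h at 37 °C; HBSS with 20 mM HEPES, 2.5 mM probenecid, pH 7.4.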

Assay [3] has as its target Metabotropic glutamate receptor 5 (Rattus norvegicus) (UniProt P31424). The description is as §1. Type of assay: functional, cell-based. A digest of the protocol:
as §2

Molecules are shown by their SMILES. pEC50, pKi: −log10 of the molar value. Active and inactive are the calls of the source. No cut-off for these calls is given here. Some results are limits rather than exact numbers.

This note sets out measurements from ChEMBL document CHEMBL1148504, “Substituent effects of N-(1,3-diphenyl-1H-pyrazol-5-yl)benzamides on positive allosteric modulation of the metabotropic glutamate-5 receptor in rat cortical astrocytes” (J Med Chem, 2006).

The pKi is −log10 of the Ki, conventionally taken in molar units. Low readings indicate a large Ki, high ones a small Ki. By pEC50 is commonly meant the negative decadic logarithm of the EC50, by convention in mol/L.

T1 sequence (P31424 whole entry): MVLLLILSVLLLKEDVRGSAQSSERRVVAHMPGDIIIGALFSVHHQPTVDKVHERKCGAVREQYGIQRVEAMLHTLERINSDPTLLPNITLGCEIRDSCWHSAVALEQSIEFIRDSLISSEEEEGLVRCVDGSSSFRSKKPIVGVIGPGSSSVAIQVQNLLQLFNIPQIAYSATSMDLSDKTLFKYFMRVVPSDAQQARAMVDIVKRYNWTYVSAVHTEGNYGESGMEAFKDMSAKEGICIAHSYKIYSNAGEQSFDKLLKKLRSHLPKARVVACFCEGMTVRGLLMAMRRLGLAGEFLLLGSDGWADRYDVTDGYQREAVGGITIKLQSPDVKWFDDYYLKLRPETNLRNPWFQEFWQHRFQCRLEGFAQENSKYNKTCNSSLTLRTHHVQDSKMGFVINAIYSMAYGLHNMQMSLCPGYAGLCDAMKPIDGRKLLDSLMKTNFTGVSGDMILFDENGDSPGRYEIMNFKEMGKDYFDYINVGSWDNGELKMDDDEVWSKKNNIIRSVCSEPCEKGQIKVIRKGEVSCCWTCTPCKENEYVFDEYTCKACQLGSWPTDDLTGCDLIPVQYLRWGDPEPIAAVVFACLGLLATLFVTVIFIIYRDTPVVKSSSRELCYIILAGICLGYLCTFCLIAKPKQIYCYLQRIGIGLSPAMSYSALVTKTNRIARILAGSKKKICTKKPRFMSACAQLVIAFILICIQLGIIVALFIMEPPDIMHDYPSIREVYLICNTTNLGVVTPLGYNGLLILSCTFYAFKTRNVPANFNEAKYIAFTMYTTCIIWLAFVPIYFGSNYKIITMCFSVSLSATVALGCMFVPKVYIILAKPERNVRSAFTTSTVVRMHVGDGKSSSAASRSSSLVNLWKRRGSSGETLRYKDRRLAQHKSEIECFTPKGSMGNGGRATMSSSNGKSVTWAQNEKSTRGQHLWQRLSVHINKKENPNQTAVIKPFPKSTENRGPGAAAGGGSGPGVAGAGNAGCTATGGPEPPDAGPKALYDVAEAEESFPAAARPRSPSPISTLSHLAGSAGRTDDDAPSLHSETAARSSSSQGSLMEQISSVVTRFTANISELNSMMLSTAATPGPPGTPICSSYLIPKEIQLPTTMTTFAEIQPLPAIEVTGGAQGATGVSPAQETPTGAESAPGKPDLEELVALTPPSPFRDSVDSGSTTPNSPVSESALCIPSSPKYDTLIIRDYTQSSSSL
Sequence of Metabotropic glutamate receptor 5 (Rattus norvegicus) (P31424 21-1203 limits assumed): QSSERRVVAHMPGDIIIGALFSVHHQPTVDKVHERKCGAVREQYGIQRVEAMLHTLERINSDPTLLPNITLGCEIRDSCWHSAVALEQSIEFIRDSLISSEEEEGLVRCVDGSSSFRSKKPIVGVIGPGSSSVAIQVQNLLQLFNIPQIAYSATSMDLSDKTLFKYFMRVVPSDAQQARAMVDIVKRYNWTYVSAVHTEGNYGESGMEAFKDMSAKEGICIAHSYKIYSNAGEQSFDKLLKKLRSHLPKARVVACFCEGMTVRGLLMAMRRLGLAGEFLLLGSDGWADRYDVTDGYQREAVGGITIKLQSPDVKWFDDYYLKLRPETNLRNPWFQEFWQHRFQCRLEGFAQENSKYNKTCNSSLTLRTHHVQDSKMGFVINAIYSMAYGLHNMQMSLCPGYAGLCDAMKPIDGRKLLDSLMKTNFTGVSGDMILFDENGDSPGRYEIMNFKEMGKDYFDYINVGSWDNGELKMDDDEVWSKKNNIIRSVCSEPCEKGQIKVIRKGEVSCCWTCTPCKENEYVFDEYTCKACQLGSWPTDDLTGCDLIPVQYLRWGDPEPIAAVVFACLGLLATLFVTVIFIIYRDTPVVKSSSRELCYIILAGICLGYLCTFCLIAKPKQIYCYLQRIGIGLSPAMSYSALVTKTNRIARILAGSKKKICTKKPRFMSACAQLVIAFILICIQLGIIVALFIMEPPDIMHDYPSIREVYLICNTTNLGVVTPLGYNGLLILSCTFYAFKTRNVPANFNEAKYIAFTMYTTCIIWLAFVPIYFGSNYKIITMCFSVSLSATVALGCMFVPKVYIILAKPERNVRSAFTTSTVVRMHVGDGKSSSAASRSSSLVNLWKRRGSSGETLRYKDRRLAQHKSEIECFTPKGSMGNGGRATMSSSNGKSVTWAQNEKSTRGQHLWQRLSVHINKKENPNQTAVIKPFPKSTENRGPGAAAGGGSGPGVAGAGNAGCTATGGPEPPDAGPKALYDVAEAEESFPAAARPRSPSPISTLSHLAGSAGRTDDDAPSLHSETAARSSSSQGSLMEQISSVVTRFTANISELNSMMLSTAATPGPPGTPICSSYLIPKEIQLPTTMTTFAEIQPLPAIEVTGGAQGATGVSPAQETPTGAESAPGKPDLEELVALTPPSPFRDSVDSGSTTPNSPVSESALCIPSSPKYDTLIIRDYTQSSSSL

`O=C(Nc1cc(-c2ccccc2)nn1-c1ccccc1)c1cccc(C(F)(F)F)c1` showed a pKi in assay [1] of 5.78. In addition, the pEC50 in assay [2] is 6.64. In the case of `O=C(Nc1cc(-c2ccccc2Cl)nn1-c1ccccc1)c1ccccc1`, the pKi in assay [1] was < 5.00. Further, the pEC50 in assay [2] is 5.64.

In assay [1], `N#Cc1cccc(C(=O)Nc2c(-c3ccccc3)nc3ccccn23)c1` had a pKi of 5.70. In addition, the Activity entry in assay [3] (filed as antagonist) was “Antagonist”. Consider `N#Cc1ccc(C(=O)Nc2cc(-c3ccccc3)nn2-c2ccccc2)cc1`, for which, in assay [1], the pKi was 5.81. The negative-log EC50 (pEC50) in assay [2] is 7.12.

In assay [1], `O=C(Nc1cc(-c2ccccc2)nn1-c1ccccc1Br)c1cccc([N+](=O)[O-])c1` showed a pKi of 6.64. Moreover, in assay [2], the pEC50 is 7.17. In the same order, the values of `O=C(Nc1cn(-c2ccccc2)nc1-c1ccccc1)c1ccccc1` are < 5.00 and < 5.00. Taken in the same sequence, the figures for `N#Cc1ccc(C(=O)N(C(=O)c2ccc(C#N)cc2)c2cc(-c3ccccc3)nn2-c2ccccc2)cc1` were 5.52 and 6.47. In the same order, the values of `O=C(Nc1cc(-c2ccccc2)nn1-c1ccccc1Br)c1ccccc1` are 5.59 and 6.70. The molecule `O=C(Nc1c(-c2ccccc2)cnn1-c1ccccc1)c1ccccc1` had a pKi in assay [1] of 5.93. In addition, the Activity entry in assay [3] (filed as antagonist) was “Antagonist”. Turning to `NC(=O)c1ccc(C(=O)Nc2cc(-c3ccccc3)nn2-c2ccccc2)cc1`, in assay [1], the pKi was < 5.00. Also, the outcome in assay [3] was inactive. `O=C(Nc1cc(-c2ccccc2)nn1-c1ccccc1)c1ccc([N+](=O)[O-])cc1` gave a pKi in assay [1] of 6.60. Moreover, the pEC50 in assay [2] was 7.97.

The molecule `O=C(Nc1c(-c2ccccc2)nc2ccccn12)c1ccccc1` had a pKi in assay [1] of 5.41. For the same molecule, the Activity result in assay [3] (filed as antagonist) is “Antagonist”. With `O=C(Nc1cc(-c2ccccc2)nn1-c1ccccc1)c1cc([N+](=O)[O-])cc([N+](=O)[O-])c1`, in assay [2], the pEC50 is 7.19.

As for `O=C(Nc1cc(-c2ccccc2)nn1-c1ccccn1)c1ccccc1`, in assay [1], the pKi was < 5.00. The outcome in assay [3] was inactive. Regarding `O=C(Nc1cc(-c2ccccc2)nn1-c1ccccc1)c1ccccc1[N+](=O)[O-]`, the pKi in assay [1] was < 5.00. Moreover, the pEC50 in assay [2] is < 5.00. In turn, `O=C(Nc1cc(-c2ccccc2)nn1-c1ccccc1)c1ccccc1` showed a pKi in assay [1] of 5.38. For the same molecule, the pEC50 in assay [2] is 6.69. In the case of `O=C(Nc1cc(-c2ccccc2)nn1-c1ccccc1)C1CCCC1`, the negative logarithm of the Ki (pKi) in assay [1] is 4.94. The pEC50 in assay [2] was 5.47. As for `N#Cc1cccc(C(=O)Nc2cc(-c3ccccc3)nn2-c2ccccc2Br)c1`, the pKi in assay [1] is 6.64. Moreover, the pEC50 in assay [2] was 7.30. In the same order, the values of `O=C(Nc1cc(-c2ccccc2)nn1-c1cccc(Br)c1)c1ccccc1` are < 5.00 and 6.40. Take `O=C(O)c1ccc(C(=O)Nc2cc(-c3ccccc3)nn2-c2ccccc2)cc1`: the negative-log Ki (pKi) in assay [1] was < 5.00. In addition, the result in assay [3] was inactive. For the molecule `COc1cc(OC)cc(C(=O)Nc2cc(-c3ccccc3)nn2-c2ccccc2)c1`, the pKi in assay [1] is < 5.00. In assay [2], the pEC50 is 5.69.

`O=C(Nc1cc(-c2ccccc2)nn1-c1ccccc1Cl)c1ccc([N+](=O)[O-])cc1` gave a pKi in assay [1] of 6.96. Also, the pEC50 in assay [2] is 7.40. In the same order, the values of `O=C(Nc1cc(-c2ccccc2)nn1-c1ccccc1)C1=CCCCC1` are 5.35 and 5.48.

In assay [1], `O=C(Nc1cc(-c2ccccc2)nn1-c1ccccc1)c1ccc(OC(F)(F)F)cc1` showed a pKi of 6.58. Moreover, the pEC50 in assay [2] was 7.74. Taken in the same sequence, the figures for `Cc1ccc(C(=O)Nc2cc(-c3ccccc3)nn2-c2ccccc2)cc1` were 6.11 and 7.19.

As to `c1ccc(-c2cn(-c3cc(-c4ccccc4)nn3-c3ccccc3)nn2)cc1`, the negative logarithm of the Ki (pKi) in assay [1] was 5.23. For the same molecule, in assay [2], the negative-log EC50 (pEC50) was 5.59. Regarding `O=C(Nc1cn(-c2ccccc2)nc1-c1ccccc1)c1ccc([N+](=O)[O-])cc1`, the pKi in assay [1] was < 5.00. For the same molecule, the pEC50 in assay [2] is < 5.00. In turn, `COc1ccc(C(=O)Nc2cc(-c3ccccc3)nn2-c2ccccc2)cc1` had a pKi in assay [1] of 6.38. The pEC50 in assay [2] was 7.27. In the same order, the values of `N#Cc1cccc(C(=O)Nc2cn(-c3ccccc3)nc2-c2ccccc2)c1` are < 5.00 and < 5.00. Consider `COc1ccc(C(=O)Nc2cc(-c3ccccc3)nn2-c2ccccc2)cc1OC`, for which the pKi in assay [1] is < 5.00. Also, the negative-log EC50 (pEC50) in assay [2] is 5.45.

Consider `O=C(Nc1c(-c2ccccc2)cnn1-c1ccccc1)c1ccc([N+](=O)[O-])cc1`, for which the pKi in assay [1] is < 5.00. Further, the pEC50 in assay [2] is < 5.00. On to `COc1cccc(-c2cc(NC(=O)c3ccccc3)n(-c3ccccc3)n2)c1`, for which, in assay [1], the pKi is 5.49. Besides, the pEC50 in assay [2] is 6.22. Taken in the same sequence, the figures for `O=C(Nc1cc(-c2ccccc2)nn1-c1ccccc1Cl)c1ccccc1` were 6.30 and 7.21.

As for `N#Cc1cccc(-n2nc(-c3ccccc3)cc2NC(=O)c2ccccc2)c1`, the pKi in assay [1] is < 5.00. For the same molecule, the pEC50 in assay [2] was 6.93. `O=C(Nc1cc(-c2ccccc2)nn1-c1ccccc1)c1ccc(Cl)c(Cl)c1` showed a pKi in assay [1] of 6.80. Besides, the pEC50 in assay [2] is 7.89.

Take `O=C(CC1CCCC1)Nc1cc(-c2ccccc2)nn1-c1ccccc1`: in assay [1], the pKi is < 5.00. Also, in assay [2], the pEC50 was 6.46. Taken in the same sequence, the figures for `O=C(Nc1cc(-c2ccccc2)nn1-c1ccccc1F)c1ccccc1` were 5.57 and 6.98.

With `Cc1ccc(C(=O)Nc2cc(-c3ccccc3)nn2-c2ccccc2)cn1`, in assay [1], the pKi is 5.46. Further, the pEC50 in assay [2] was 6.55.

For `N#Cc1ccc(C(=O)/N=c2\cc(-c3ccccc3)n(C(=O)c3ccc(C#N)cc3)n2-c2ccccc2)cc1`, the pKi in assay [1] is 5.28. For the same molecule, the pEC50 in assay [2] is 7.37. Taken in the same sequence, the figures for `O=C(Nc1cc(-c2ccccc2)nn1-c1ccccc1)C1CCCCC1` were 4.99 and < 5.00. As to `O=C(Nc1cc(-c2ccccc2)nn1-c1ccccc1Br)c1ccc([N+](=O)[O-])cc1`, the negative logarithm of the Ki (pKi) in assay [1] was 6.92. Further, the pEC50 in assay [2] is 7.21.

In assay [1], `Cc1ccc(C(=O)Nc2cc(-c3ccccc3)nn2-c2ccccc2)cc1C` had a pKi of 6.37. Moreover, the pEC50 in assay [2] is 7.70.

Molecule `O=C(Nc1cc(-c2ccccc2)nn1-c1ccccc1)c1cccc([N+](=O)[O-])c1` had a negative-log Ki (pKi) in assay [1] of 5.65. Also, the pEC50 in assay [2] was 7.41.

Regarding `COc1cccc(-n2nc(-c3ccccc3)cc2NC(=O)c2ccccc2)c1`, in assay [1], the pKi was 5.68. For the same molecule, the pEC50 in assay [2] is 6.24. In the case of `O=C(c1ccc(F)cc1)N1CCC[C@H](c2nc(-c3ccc(F)cc3)no2)C1`, the pEC50 in assay [2] is 6.77. In assay [1], `O=C(Nc1cc(-c2ccccc2)nn1-c1ccccc1F)c1ccc([N+](=O)[O-])cc1` had a pKi of 6.80. Also, in assay [2], the pEC50 was 8.02. Taken in the same sequence, the figures for `COc1cccc(C(=O)Nc2cc(-c3ccccc3)nn2-c2ccccc2)c1` were 5.89 and 6.99. Taken in the same sequence, the figures for `O=C(Nc1cc(-c2ccccc2)nn1-c1ccccc1)c1ccncc1` were < 5.00 and 5.60.

Molecule `N#Cc1cccc(C(=O)Nc2c(-c3ccccc3)cnn2-c2ccccc2)c1` had a pKi in assay [1] of 5.92. Moreover, in assay [3] (filed as antagonist), the Activity entry was “Antagonist”. In turn, `O=C(Nc1cc(-c2ccccc2)nn1-c1ccccc1)c1ccc(C(F)(F)F)cc1` gave a pKi in assay [1] of 6.00. The pEC50 in assay [2] was 7.42. In assay [1], `O=C(/C=C/c1ccc([N+](=O)[O-])cc1)Nc1cc(-c2ccccc2)nn1-c1ccccc1` showed a negative-log Ki (pKi) of 5.74. Further, the pEC50 in assay [2] was 6.25.
